Rows were chosen to be rich in hits. Some 2.8% of all compounds tested hit in one or more screens of this group.
DENV2 CPE rescue: DENV2-induced cell death inhibition; CPE inhibition, % at 9.99 µM; hit rate 1.7% among 350,000; DENV2-infected cells, cytopathic effect rescue, plate reader; in the data active = CPE inhibition above about 20%, passing the limit was not always enough; tested in BHK-21 cells;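 note: 0% = median of neutral control wells and 100% = median of positive control wells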
E-sel inducer: induces E-selectin expression in human endothelial cells; P16581; HUVEC E-selectin immunofluorescence imaging; normalized: neutral wells 0, TNF-alpha wells 100; activation, % at 7.58 µM; hit rate 0.37% among 260,000; AID 686992;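 active = mean E-selectin-positive cell signal at least 10% of the positive control, reached in at least 60% of replicates, without over 20% cell loss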
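Assay system: HUVEC primary endothelial cells. Input: 3,000 HUVEC seeded per well. Doses: one compound dose added by pin transfer. Read-out basis: % PE-positive cells. Benchmarks: TNF-alpha high, DMSO low. Detection: immunofluorescence imaging. Buffer or medium: EGM-2, gelatin.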
SIRT5 inh: inhibitors of human sirtuin-5 desuccinylase | Q9NXA8 | Purified SirT5, succinyl-peptide AMC, trypsin-coupled fluorescence | inhibition, % at 15 µM | hit rate 1.1% among 330,000 | AID 652115; in the data active = inhibition above about 15%
Target sequence (Q9NXA8 whole entry, looked up): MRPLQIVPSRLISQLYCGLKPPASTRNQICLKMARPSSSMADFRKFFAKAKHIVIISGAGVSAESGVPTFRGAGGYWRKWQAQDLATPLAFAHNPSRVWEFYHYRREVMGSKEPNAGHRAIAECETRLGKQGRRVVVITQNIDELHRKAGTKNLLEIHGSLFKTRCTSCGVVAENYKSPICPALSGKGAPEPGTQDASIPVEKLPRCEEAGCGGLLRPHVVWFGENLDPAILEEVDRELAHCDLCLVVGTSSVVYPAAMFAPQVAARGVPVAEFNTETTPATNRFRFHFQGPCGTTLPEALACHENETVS
Active calls of the source: *; ? = inconclusive; . = no result shown.

SMILES | DENV2 CPE rescue | E-sel inducer | SIRT5 inh
O=C(Nc1ccc(F)cc1)N[C@@H]1CC[C@H](CCNS(=O)(=O)c2ccccc2F)O[C@H]1CO | 7.1 | -0.4 | -7.3
CCCCC[C@@H](C)N1C[C@H](COCc2ccccc2)Oc2cc(N3CCC[C@@H]3CO)ccc2S1(=O)=O | -9.7 | -0.1 | 26.5*
COc1ccc(C2/C=C\CN(CC3CC3)CC(=O)N2Cc2ccc(F)cc2)cc1 (stereo not drawn) | -4.2 | -0.1 | 3.0
C[C@H]1CCCCO[C@@H](CN(C)C(=O)Cc2ccccc2)[C@@H](C)CN([C@@H](C)CO)C(=O)c2cc(NC(=O)c3ccncc3)ccc2O1 | 12.7 | 0.3 | -1.6
C[C@@H]1CCCCO[C@@H](CN(C)C(=O)Nc2ccc(C(F)(F)F)cc2)[C@H](C)CN([C@H](C)CO)C(=O)c2cc(NC(=O)Cc3ccccc3)ccc2O1 | 91.1* | 0.3 | .
CCOC(=O)C1=CN2CCC[C@H]2CC1=O | 63.1* | 0.1 | .
O=C(CCCN=C1NS(=O)(=O)c2ccccc21)OCC(=O)c1ccccc1 | -4.7 | . | -2.7
C[C@@H]1CN([C@H](C)CO)C(=O)c2cc(NC(=O)NC3CCCCC3)ccc2O[C@H]1CN(C)CC1CCCCC1 | -16.6 | . | 0.0
CCCC(=O)Nc1ccc2c(c1)OC[C@@H](C)N(CCc1ccccc1)C[C@H](C)[C@H](OC)CN(C)C2=O | . | -0.6 | .
C[C@@H]1CCCCO[C@H](CN(C)Cc2ccc(C(=O)O)cc2)[C@@H](C)CN([C@@H](C)CO)C(=O)c2cc(NC(=O)Nc3ccc4c(c3)OCO4)ccc2O1 | 8.8 | 0.0 | -1.7
C=CCNC(=O)c1onc(CSc2ccc(F)c(F)c2)c1C(=O)NCC=C | . | -0.1 | .
CC(C)(C)OC(=O)CNC(=O)c1nc[nH]c1C(=O)NCc1ccc(CNC(=O)OC(C)(C)C)cc1 | -10.7 | . | -2.8
CCCC(=O)Nc1ccc2c(c1)C(=O)N(C)C[C@@H](OC)[C@H](C)CN(C(=O)c1ccccc1F)[C@H](C)CO2 | 18.0 | -0.2 | -2.1
O=C(CC1CC1)Nc1ccc2c(c1)[C@@H]1C[C@@H](CC(=O)N3CCc4ccccc4C3)O[C@@H](CO)[C@@H]1O2 | -4.6 | -0.3 | 3.4
CCc1nn(CCCC(=O)N2CCN(c3ccc(OC)cc3)CC2)c(=O)c2cc3occc3n12 | 7.6 | 140.7* | 3.0
COc1ccc(S(=O)(=O)Nc2ccc3c(c2)C(=O)N([C@@H](C)CO)C[C@@H](C)[C@@H](CN(C)S(=O)(=O)c2ccc(C)cc2)OCCCC[C@@H](C)O3)cc1 | 1.0 | . | 5.7
COc1ccc2c3c([nH]c2c1)[C@@H](CO)N(Cc1nccs1)CC31CCN(C(=O)C2CC2)CC1 | -10.0 | -0.2 | -3.4
COc1ccc(C(CNS(=O)(=O)c2ccc(NC(C)=O)c(OC)c2)N2CCCC2)cc1 (stereo not drawn) | 35.8* | 0.2 | 1.5
CCC(=O)N(C)C[C@H]1Oc2cc(-c3ccc(C#N)cc3)ccc2S(=O)(=O)N([C@H](C)CO)C[C@H]1C | -7.0 | 23.3 | -2.3
C[C@H](CO)N1C[C@H](C)[C@H](CN(C)Cc2ccc(Oc3ccccc3)cc2)Oc2ccc(NC(=O)c3ccncc3)cc2CC1=O | 10.9 | 21.2 | 5.6
O=C(NCc1ccc(F)cc1)c1cc(-c2ccccn2)nc2ccc(S(=O)(=O)N3CCOCC3)cc12 | 31.1* | -0.3 | .
CC(C)(C)OC(=O)[C@H](NC(=O)OCc1ccccc1)c1ccccc1 | -7.5 | 0.1 | .
O=C(C[C@H]1CC[C@H](NC(=O)Nc2cccc(F)c2)[C@@H](CO)O1)NCC1CCCCC1 | -6.4 | -0.2 | .
CCOC(=O)N/N=C/c1cc(C)n(-c2ccccc2)c1C | 1.3 | . | -51.7
COc1ccc2c3c(n(C)c2c1)[C@@H](CO)NCC31CN(Cc2cc(F)ccc2F)C1 | 30.8* | 0.2 | .
SMILES | DENV2 CPE rescue | E-sel inducer | SIRT5 inh
O=C(c1cccnc1)N1CCCCN2[C@H](CO)[C@@H](c3ccc(C#Cc4ccccc4)cc3)[C@H]2C1 | -4.8 | . | -1.7
C/C=C/c1ccc([C@@H]2[C@H](CO)N(Cc3cncnc3)C23CN(C(=O)CC)C3)cc1 | -6.0 | 0.0 | -1.0
Cc1ccc(SCCC(=O)NC2CC2)cc1 | -5.1 | -0.1 | 16.0*
COc1ccc(NC(=O)/C=C/c2cccc(C(F)(F)F)c2)cn1 | 23.4* | . | -1.7
COc1ccc(CN(C)C[C@H]2Oc3ccc(NC(=O)C4CCCCC4)cc3C(=O)N([C@@H](C)CO)C[C@@H]2C)cc1 | -2.8 | -0.3 | -0.7
CO[C@@H]1CN(C)C(=O)c2ccc(NC(=O)c3ccc4c(c3)OCO4)cc2OC[C@@H](C)N(CC2CC2)C[C@@H]1C | 8.2 | 0.1 | .
COCC(=O)N1C[C@H]2CON(C)[C@H]2C[C@H]1c1cccc(-c2ccccc2)c1 | 34.1* | 0.1 | 2.1
C[C@H](CO)N1C[C@H](C)[C@@H](CN(C)CC2CCCCC2)Oc2ccc(NC(=O)Nc3ccc(F)cc3)cc2C1=O | 27.2* | 0.1 | 6.5
CCCC(=O)Nc1ccc2c(c1)C(=O)N(C)[C@H]1CC[C@H](CC(=O)O)O[C@H]1CO2 | 3.1 | 0.3 | 3.3
COc1ccccc1NC(=O)Nc1ccc2c(c1)C(=O)N(C)C[C@@H](OC)[C@H](C)CN(C)[C@H](C)CO2 | -2.0 | 0.0 | 1.6
O=C(NCc1ccccn1)[C@@H]1[C@@H](CO)[C@@H]2Cn3c(cccc3=O)[C@@H]2N1CCc1ccccc1 | -1.4 | -0.1 | 15.9*
C[C@H]1CN([C@@H](C)CO)C(=O)Cc2cc(NC(=O)C3CCCCC3)ccc2O[C@H]1CN(C)S(=O)(=O)c1ccc(Cl)cc1 | 0.6 | -0.3 | 5.0
C[C@@H]1CN([C@@H](C)CO)C(=O)Cc2cc(NS(=O)(=O)c3ccc(Cl)cc3)ccc2O[C@@H]1CN(C)Cc1ccc2c(c1)OCO2 | -8.7 | 0.5 | 11.4
COc1ccc(NC(=O)Nc2ccc3c(c2)C(=O)N([C@H](C)CO)C[C@@H](C)[C@H](CN(C)Cc2ccc(Oc4ccccc4)cc2)O3)cc1 | 1.9 | 1.0 | 1.5
CCCNC(=O)N(C)C[C@@H]1Oc2ncc(C#CC3(O)CCCC3)cc2C(=O)N([C@H](C)CO)C[C@@H]1C | 2.7 | 0.2 | 4.0
Cc1cc(NC(=O)CCN2CCN(C)CC2)ccc1Br | 11.8 | 1.3 | -7.7
CC[C@]12c3[nH]c4cc(CCC(=O)N(C)C)ccc4c3CCN1C(=O)[C@@H](CC(=O)NCCC1=CCCCC1)C[C@@H]2C(=O)N1CCN(C(=O)C2CC2)CC1 | 11.6 | -0.7 | -2.8
CCN(CC)CCCn1c2c(c(SCC(=O)Nc3cccc(C(C)=O)c3)nc1=O)CCC2 | 1.3 | 0.2 | 4.6
O=C(C1COc2ccccc2O1)N1CCN(c2ccccc2O)CC1 (stereo not drawn) | -3.2 | -1.8 | 17.3*
C[C@@H]1CCCCO[C@H](CN(C)C(=O)C2CCCCC2)[C@H](C)CN([C@H](C)CO)C(=O)c2cc(NS(=O)(=O)c3ccc(Cl)cc3)ccc2O1 | 38.6* | -0.1 | 8.9
CC1CCCN(CCCOc2ccc(Br)cc2Cl)C1 (stereo not drawn) | 34.0* | 0.1 | -3.2
Cc1ccc(CCNC(=O)CCS(=O)(=O)Cc2ccc(C)cc2)cc1 | -3.7 | 0.0 | -1.3
CCC(=O)N1CC2(CCN(C(=O)c3cccnc3)CC2)c2c([nH]c3cc(OC)ccc23)[C@H]1CO | 3.7 | 0.3 | 4.0
COc1ccc(NC(=O)Nc2ccc3c(c2)CC(=O)N([C@H](C)CO)C[C@H](C)[C@@H](CN(C)S(=O)(=O)c2ccc(OC)cc2)O3)cc1 | 69.6* | 0.4 | 3.7
O=C(c1cnccn1)N1CC[C@@H]2[C@H](CO)Nc3ccc(-c4ccccc4F)cc3[C@@H]21 | ? | 0.6 | 9.3

Screening results from PubChem BioAssay.
